S100A4 MyoIIA: S100A4-myosin IIA interaction inhibition; S100A4/TAMRA-MyoIIA peptide fluorescence polarization; hit rate 0.14% among 360,000; AID 652163; P26447; inhibition, % at 10.7 µM;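 active means mean inhibition of at least 70% across replicates, with every replicate also reaching that level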
Target sequence (P26447 whole entry, looked up): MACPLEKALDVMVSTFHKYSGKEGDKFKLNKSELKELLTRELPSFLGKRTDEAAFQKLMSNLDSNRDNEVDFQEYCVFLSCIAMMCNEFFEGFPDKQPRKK
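Assay system: human S100A4 monomer with TAMRA-labelled myosin IIA peptide / Buffer or medium: Calcium-containing HEPES buffer, pH 7.2 / Reagent: TAMRA-labelled myosin IIA heavy-chain peptide probe, 5 nM / Compound: one dose per compound / Timing: polarization read 5 min after assay mix addition, stable 5–60 min / Benchmarks: neutral control DMSO, positive control TFP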
DENV2 CPE rescue: protects cells from dengue virus 2 cytopathic effect; DENV2-infected cells, cytopathic effect rescue, plate reader; CPE inhibition, % at 9.99 µM; hit rate 1.7% among 350,000; in the data active means CPE inhibition above about 20%, passing the limit was not always enough; tested in BHK-21 cells
Statin myotox sup: suppression of simvastatin myotoxicity; C2C12 myotubes + simvastatin, ATP luminescence, 48 h; scaled: DMSO 0, geranylgeraniol control 100; rescue of ATP level, % at 7.49 µM; hit rate 0.78% among 330,000;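 active means mean ATP rescue above about 67%, or every replicate alone reaching that limit, limit read from the data, passing the limit was not always enough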;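 further: myotubes were challenged with 10 µM simvastatin during compound exposure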
PGC1a acetyl inh: PGC1a acetylation modulation, inhibitor mode. U2OS PGC1a acetylation, AlphaScreen anti-acetyl-lysine; with virally co-expressed GCN5 acetyltransferase. inhibition, % at 15.6 µM. hit rate 0.17% among 350,000;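 active means every replicate shows inhibition of at least 40%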
SIRT5 inh: blocks human SIRT5 desuccinylation of peptide. Purified SirT5, succinyl-peptide AMC, trypsin-coupled fluorescence. inhibition, % at 15 µM. hit rate 1.1% among 330,000. AID 652115; in the data active means inhibition above about 15%
Target sequence (Q9NXA8 whole entry, looked up): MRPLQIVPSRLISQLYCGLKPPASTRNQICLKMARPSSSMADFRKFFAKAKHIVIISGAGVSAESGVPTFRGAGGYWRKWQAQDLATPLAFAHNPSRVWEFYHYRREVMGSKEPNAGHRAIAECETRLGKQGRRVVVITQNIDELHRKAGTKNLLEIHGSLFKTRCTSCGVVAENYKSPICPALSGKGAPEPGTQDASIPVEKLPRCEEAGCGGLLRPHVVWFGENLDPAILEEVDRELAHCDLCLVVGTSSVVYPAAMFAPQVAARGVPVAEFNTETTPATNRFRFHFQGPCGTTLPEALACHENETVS
Numbers stand for hits; 0 = inactive; ? = inconclusive; - = no result shown; ! = not confirmed by another sample. In the library only some 2.9% were active in any assay of this set; here they are far more common.

SMILES	S100A4 MyoIIA	DENV2 CPE rescue	Statin myotox sup	PGC1a acetyl inh	SIRT5 inh
Nc1nc(SCC(=O)Nc2ccc([N+](=O)[O-])cc2)[nH]c(=O)c1NC(=O)c1ccc(Br)o1	0	20	0	-	0
COc1ccccc1OCCNC(=O)CN1C(=O)NC2(CCCCC2)C1=O	0	0	0	0	0
CCCC(=O)Nc1ccc2c(c1)OC[C@@H](C)NC[C@H](C)[C@H](OC)CN(C)C2=O	0	0	0	0	0
COc1cc2c(cc1OC)CN1CCc3cc(OC)c(OC)cc3C1C2 (centres undefined)	0	0	0	0	22.6
COc1ccc2c3c(n(C)c2c1)[C@H](CO)N(S(C)(=O)=O)CC31CCN(C(=O)C2CC2)CC1	0	31	-	-	0
CS(=O)(=O)c1cccc(-c2nnc(NC(=O)c3ccc(S(=O)(=O)N4CCCC4)cc3)o2)c1	0	61	0	-	0
C[C@H](O)C#Cc1ccc([C@H]2[C@@H](CO)N3CCCCN(C(=O)c4ccncc4)C[C@@H]23)cc1	0	0	0	0	0
Cc1noc(C)c1NC(=O)Nc1ccc2c(c1)C(=O)N([C@@H](C)CO)C[C@@H](C)[C@@H](CN(C)C(=O)Nc1ccc3c(c1)OCO3)O2	0	0	0	0	0
O=C(C1CC1)N1CC[C@@H]2[C@H]1c1cc(C#Cc3ccccc3F)ccc1N[C@@H]2CO	-	28.6	0	0	-
COc1ccc(OC)c(NC(=O)COC(=O)C2CCN(C(=O)c3ccc(Cl)cc3)CC2)c1	0	?	-	-	0
CNC(=O)CSc1nnc(NC(=O)C2CC(=O)N(c3ccccc3OC)C2)s1 (centres undefined)	0	33	0	-	0
Cc1ccccc1S(=O)(=O)/N=C(/c1ccccc1)N1CCOCC1	0	0	0	0	16
CCCCn1c(N)c(N(CC)C(=O)c2cc(C)cc(C)c2)c(=O)[nH]c1=O	0	35	0	0	0
Cc1ccc(S(=O)(=O)N/N=C/c2c[nH]c3ccccc23)cc1	0	-	0	105	0
C[C@@H]1CCCCO[C@H](CN(C)S(=O)(=O)c2ccc(F)cc2)[C@@H](C)CN([C@H](C)CO)C(=O)c2cc(NS(C)(=O)=O)ccc2O1	0	0	0	0	0
O=C(N[C@@H]1CC[C@@H](CCn2cc(C3CCCC3)nn2)O[C@@H]1CO)c1cccnc1	0	0	-	0	0
O=C(C[C@@H]1C[C@H]2c3cc(NS(=O)(=O)c4ccccc4)ccc3O[C@H]2[C@@H](CO)O1)N1CCOCC1	111	0	0	0	0
CN(C)C(=O)c1cccc(-c2ccc([C@@H]3[C@@H](CO)N4C(=O)CN(C(=O)C5CCCCC5)C[C@H]34)cc2)c1	0	39.3	-	0	0
O=C1CC(c2ccccc2)Sc2ccccc2N1 (centres undefined)	-	-	0	0	-
C[C@H](CO)N1C[C@H](C)[C@@H](CN(C)Cc2ccc(Oc3ccccc3)cc2)Oc2c(NC(=O)CCCCCC(=O)Nc3ccccc3N)cccc2C1=O	0	0	-	0	22
CN(c1cc2c(c3c1ccn3C)C1CCC2C1)C1CCCCC1 (centres undefined)	0	0	0	78	0
Cc1noc(C)c1NC(=O)N(C)C[C@H]1OCCCC[C@@H](C)Oc2ccc(NS(=O)(=O)c3cccs3)cc2C(=O)N([C@@H](C)CO)C[C@H]1C	0	0	-	0	0
O=C(NC1CCCCC1)c1ccc(S(=O)(=O)c2ccccc2)cc1	0	0	-	0	40
Cc1ccc(N(C(=O)Cn2nnc3ccccc32)C(C(=O)NCc2ccco2)c2ccc(C)o2)cc1 (centres undefined)	-	-	130	0	-
CCOC1=C2CN(S(=O)(=O)c3ccc(Cl)cc3)[C@H](c3ccccc3)C[C@@H]2N(S(=O)(=O)c2ccc(C)cc2)[C@H](c2ccccc2)C1	0	0	0	0	0
SMILES	S100A4 MyoIIA	DENV2 CPE rescue	Statin myotox sup	PGC1a acetyl inh	SIRT5 inh
C[C@@H]1CN([C@H](C)CO)C(=O)c2cccc(NC(=O)CCCCCC(=O)Nc3ccccc3N)c2O[C@@H]1CN(C)Cc1ccc(-c2ccccc2)cc1	0	36	-	0	0
CCCn1c(C2CCCN2c2nc(-c3cccc(Br)c3)cs2)nc2cc(Cl)c(Cl)cc21 (centres undefined)	0	-	117	0	0
CC(C)CC(=O)N1CCN(Cc2cccc([N+](=O)[O-])c2)CC1	0	0	-	0	0
CCO[C@@H]1OC(C(=O)N2CCCC2)=C[C@H](c2ccccc2)[C@H]1CCCO	0	0	-	0	0
O=C(C[C@@H]1C[C@@H]2c3cc(NC(=O)Cc4ccncc4)ccc3O[C@@H]2[C@@H](CO)O1)NCc1ccccc1	0	0	0	0	0
COc1ccc(S(=O)(=O)Nc2ccc3c(c2)C(=O)N([C@@H](C)CO)C[C@@H](C)[C@@H](CN(C)Cc2ccc(Oc4ccccc4)cc2)O3)cc1	0	0	0	0	35
CC(C)(O)c1cn([C@@H]2C[C@@H]3O[C@H](CO)CC[C@@H]3O[C@@H]2CCc2ccc(-c3cccnc3)cc2)nn1	0	0	-	0	0
COc1ccc(N(CC(=O)Nc2ccc(S(=O)(=O)N3CCOCC3)cc2)S(C)(=O)=O)cc1OC	0	0	0	-	0
C[C@H]1CCCCO[C@H](CN(C)C(=O)Nc2ccc(C(F)(F)F)cc2)[C@@H](C)CN([C@@H](C)CO)C(=O)c2cc(NS(=O)(=O)c3ccc(Cl)cc3)ccc2O1	0	0	-	0	0
CCC(C)NC(=O)Cn1c(=O)n(CCCC(=O)NCc2ccccc2Cl)c(=O)c2ccccc21 (centres undefined)	-	-	134	0	-
Clc1cccc(C2=NOC(c3nnc(-c4ccccc4)o3)C2)c1 (centres undefined)	0	35	0	-	-
COCC(=O)Nc1ccc2c(c1)[C@@H]1C[C@@H](CC(=O)NCc3ccccc3OC)O[C@@H](CO)[C@@H]1O2	0	0	0	0	19
CO[C@@H]1CN(C)C(=O)c2cc(NC(=O)c3ccccc3F)ccc2OC[C@H](C)N(CC2CCOCC2)C[C@H]1C	0	0	0	0	0
C[C@H]1CN([C@@H](C)CO)C(=O)Cc2cc(NC(=O)C3CC3)ccc2O[C@H]1CN(C)Cc1ccc(C(=O)Nc2ccccc2N)cc1	0	0	0	0	-
CN(Cc1cnc2nc(N)nc(N)c2n1)c1ccc(C(=O)N[C@@H](CCC(=O)O)C(=O)O)cc1	0	0	0	43!	0
COC(=O)[C@]12C[C@H](CC(=O)NCc3cccc(C(F)(F)F)c3)C(=O)N(Cc3ccccc3)C1=C[C@H](C(C)C)O[C@@H]2C1CC1	0	0	-	-	-
C[C@H]1CCCCO[C@H](CN(C)C(=O)Nc2cccc3ccccc23)[C@@H](C)CN([C@@H](C)CO)C(=O)c2cc(NC(=O)NC3CCCCC3)ccc2O1	0	0	-	0	0
COc1ccc(NC(=O)Nc2cccc3c2O[C@@H](CN(C)Cc2ccc(C(=O)O)cc2)[C@H](C)CN([C@H](C)CO)C3=O)cc1	0	0	0	0	0
COc1cccc(NC(=O)N(C)C[C@@H]2OCc3ccccc3-c3c(n(C)c4ccccc34)C(=O)N([C@@H](C)CO)C[C@@H]2C)c1	97	0	0	0	0
C[C@@H]1CN([C@H](C)CO)C(=O)c2cccc(NC(=O)c3nc4ccccc4s3)c2O[C@@H]1CN(C)S(=O)(=O)c1cn(C)cn1	0	0	0	0	0
C[C@@H]1CN([C@@H](C)CO)C(=O)c2cc(NC(=O)C3CC3)ccc2O[C@H]1CN(C)Cc1ccc(Cl)c(Cl)c1	0	0	0	0	0
COc1ccc(CN(C)C[C@@H]2OCCCC[C@H](C)Oc3ccc(NS(=O)(=O)c4ccc(F)cc4)cc3C(=O)N([C@@H](C)CO)C[C@H]2C)cc1	0	59	-	0	0
COc1ccc(CN(C)C(C)C(=O)Nc2ccc(S(=O)(=O)N3CCOCC3)cc2)c(OC)c1 (centres undefined)	0	0	-	-	17
COc1cccc(S(=O)(=O)N2C[C@@H](O)COC[C@@H]3O[C@H](CC(=O)N4CCOCC4)CC[C@H]32)c1	0	0	0	0	0
COc1ccc(C#Cc2ccc3c(c2)O[C@@H](CN(C)C(=O)CN2CCOCC2)[C@H](C)CN([C@@H](C)CO)S3(=O)=O)cc1	0	0	0	0	0
